# According to ChEMBL document CHEMBL1148625, “3-(1,1-dioxo-2H-(1,2,4)-benzothiadiazin-3-yl)-4-hydroxy-2(1H)-quinolinones, potent inhibitors of hepatitis C virus RNA-dependent RNA polymerase” (J Med Chem, 2006):
# Key:
# [1] = molecular target: RNA-directed RNA polymerase (Hepacivirus hominis, UniProt O39930); assay: Inhibitory activity against HCV delta 21 NS5B RNA polymerase by SPA assay; design: species or system Hepatitis C virus subtype 1b
# [2] = molecular target: RNA-directed RNA polymerase (Hepacivirus hominis) (UniProt O39930); assay: Inhibition of HCV RNA replication in Huh7 cells; type: functional, cell-based; conditions: Huh-7
# In short: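 Huh-7 subgenomic replicon cells were seeded at 3 × 10³/well in DMEM with 10% FCS, 1% NEAA and 1 mg/mL G418, and allowed 4 h to attach. Eleven 2.5-fold DMSO dilutions were added (final 10,000 to 1.0 nM) and cells incubated 40 h. Neo RNA was measured by TaqMan RT-PCR, normalised to cyclophilin against DMSO controls; n = 8 wells per dilution.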
# [3] = Clearance in Sprague-Dawley rat at 1.2 mg/kg, iv or 3.7 mg/kg, po; type: ADME, organism-based; conditions: in vivo
# In short: (§1)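 Single-dose administration, given both intravenously and orally, to Sprague-Dawley rats, beagle dogs or cynomolgus monkeys. Plasma pharmacokinetic parameters are reported as means: Cmax in ng/mL, terminal half-life in min, clearance in mL/min/kg, steady-state volume of distribution in L/kg, and oral bioavailability F in %.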
# [4] = Cmax in cynomolgus monkey at 1.0 mg/kg, iv or 3.6 mg/kg, po; type: ADME, organism-based, Macaca fascicularis; conditions: in vivo
# In short: (§2)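 Single-dose pharmacokinetics in the named species, given iv and orally at the stated doses. Plasma Cmax, half-life, clearance, steady-state volume of distribution and oral bioavailability were reported as mean values.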
# [5] = Cmax in Sprague-Dawley rat at 1.2 mg/kg, iv or 3.7 mg/kg, po; type: ADME, organism-based; conditions: in vivo; in short: as §1
# [6] = Clearance in cynomolgus monkey at 1.0 mg/kg, iv or 3.6 mg/kg, po; type: ADME, organism-based, Macaca fascicularis; conditions: in vivo; in short: as §2
# [7] = Volume of distribution in cynomolgus monkey at 1.0 mg/kg, iv or 3.6 mg/kg, po; type: ADME, organism-based, Macaca fascicularis; conditions: in vivo, read-out: Vdss; in short: as §2
# [8] = Half life in cynomolgus monkey at 1.0 mg/kg, iv or 3.6 mg/kg, po; type: ADME, organism-based, Macaca fascicularis; conditions: in vivo; in short: as §2
# [9] = Oral bioavailability in Sprague-Dawley rat at 1.2 mg/kg, iv or 3.7 mg/kg, po; type: ADME, organism-based; conditions: in vivo; in short: as §1
# [10] = Oral bioavailability in cynomolgus monkey at 1.0 mg/kg, iv or 3.6 mg/kg, po; type: ADME, organism-based, Macaca fascicularis; conditions: in vivo; in short: as §2
# [11] = Oral bioavailability in Beagle dog at 0.9 mg/kg, iv or 3.6 mg/kg, po; type: ADME, organism-based, Canis lupus familiaris; conditions: in vivo; in short: as §2
# [12] = Clearance in Beagle dog at 0.9 mg/kg, iv or 3.6 mg/kg, po; type: ADME, organism-based, Canis lupus familiaris; conditions: in vivo; in short: as §2
# [13] = Cmax in Beagle dog at 0.9 mg/kg, iv or 3.6 mg/kg, po; type: ADME, organism-based, Canis lupus familiaris; conditions: in vivo; in short: as §2
# [14] = Half life in Sprague-Dawley rat at 1.2 mg/kg, iv or 3.7 mg/kg, po; type: ADME, organism-based; conditions: in vivo; in short: as §1
# [15] = Volume of distribution in Sprague-Dawley rat at 1.2 mg/kg, iv or 3.7 mg/kg, po; type: ADME, organism-based; conditions: in vivo, read-out: Vdss; in short: as §1
# [16] = Half life in Beagle dog at 0.9 mg/kg, iv or 3.6 mg/kg, po; type: ADME, organism-based, Canis lupus familiaris; conditions: in vivo; in short: as §2
# [17] = Volume of distribution in Beagle dog at 0.9 mg/kg, iv or 3.6 mg/kg, po; type: ADME, organism-based, Canis lupus familiaris; conditions: in vivo, read-out: Vdss; in short: as §2
# [18] = Clearance in Sprague-Dawley rat at 0.8 mg/kg, iv or 5.8 mg/kg, po; type: ADME, organism-based; conditions: in vivo; in short: as §2
# [19] = Oral bioavailability in Sprague-Dawley rat at 0.8 mg/kg, iv or 5.8 mg/kg, po; type: ADME, organism-based; conditions: in vivo; in short: as §2
# [20] = Volume of distribution in Sprague-Dawley rat at 0.8 mg/kg, iv or 5.8 mg/kg, po; type: ADME, organism-based; conditions: in vivo, read-out: Vdss; in short: as §2
# [21] = Oral bioavailability in Beagle dog at 0.8 mg/kg, iv or 1.8 mg/kg, po; type: ADME, organism-based, Canis lupus familiaris; conditions: in vivo; in short: as §1
# [22] = Cmax in Beagle dog at 0.8 mg/kg, iv or 1.8 mg/kg, po; type: ADME, organism-based, Canis lupus familiaris; conditions: in vivo; in short: as §1
# [23] = Clearance in Beagle dog at 0.8 mg/kg, iv or 1.8 mg/kg, po; type: ADME, organism-based, Canis lupus familiaris; conditions: in vivo; in short: as §1
# [24] = Volume of distribution in Beagle dog at 0.8 mg/kg, iv or 1.8 mg/kg, po; type: ADME, organism-based, Canis lupus familiaris; conditions: in vivo, read-out: Vdss; in short: as §1
# [25] = Half life in Sprague-Dawley rat at 0.8 mg/kg, iv or 5.8 mg/kg, po; type: ADME, organism-based; conditions: in vivo; in short: as §2
# [26] = Half life in Beagle dog at 0.8 mg/kg, iv or 1.8 mg/kg, po; type: ADME, organism-based, Canis lupus familiaris; conditions: in vivo; in short: as §1
# [27] = Oral bioavailability in cynomolgus monkey at 1.8 mg/kg, iv or 1.6 mg/kg, po; type: ADME, organism-based, Macaca fascicularis; conditions: in vivo; in short: as §1
# [28] = Half life in Beagle dog at 0.9 mg/kg, iv or 1.1 mg/kg, po; type: ADME, organism-based, Canis lupus familiaris; conditions: in vivo
# In short: (§3)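 Single-dose study, with separate intravenous and oral administrations at the listed mg/kg. Plasma concentrations were followed over time, and mean values were derived for Cmax, T1/2, clearance (mL/min/kg), Vdss (L/kg) and oral bioavailability (%).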
# [29] = Oral bioavailability in Beagle dog at 0.9 mg/kg, iv or 1.1 mg/kg, po; type: ADME, organism-based, Canis lupus familiaris; conditions: in vivo; in short: as §3
# [30] = Oral bioavailability in Sprague-Dawley rat at 1.3 mg/kg, iv or 7.7 mg/kg, po; type: ADME, organism-based; conditions: in vivo
# In short: (§4)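 Single intravenous or oral doses given to Sprague-Dawley rats. Values are reported as means: Cmax (ng/mL), half-life (min), plasma clearance (mL/min/kg), steady-state volume of distribution (L/kg) and oral bioavailability F (%).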
# [31] = Half life in Sprague-Dawley rat at 1.3 mg/kg, iv or 7.7 mg/kg, po; type: ADME, organism-based; conditions: in vivo; in short: as §4
# [32] = Volume of distribution in Beagle dog at 0.9 mg/kg, iv or 1.1 mg/kg, po; type: ADME, organism-based, Canis lupus familiaris; conditions: in vivo, read-out: Vdss; in short: as §3
# [33] = Clearance in cynomolgus monkey at 1.8 mg/kg, iv or 1.6 mg/kg, po; type: ADME, organism-based, Macaca fascicularis; conditions: in vivo; in short: as §1
# [34] = Clearance in Sprague-Dawley rat at 1.3 mg/kg, iv or 7.7 mg/kg, po; type: ADME, organism-based; conditions: in vivo; in short: as §4
# [35] = Cmax in Sprague-Dawley rat at 1.3 mg/kg, iv or 7.7 mg/kg, po; type: ADME, organism-based; conditions: in vivo; in short: as §4
# [36] = Volume of distribution in cynomolgus monkey at 1.8 mg/kg, iv or 1.6 mg/kg, po; type: ADME, organism-based, Macaca fascicularis; conditions: in vivo, read-out: Vdss; in short: as §1
# [37] = Cmax in cynomolgus monkey at 1.8 mg/kg, iv or 1.6 mg/kg, po; type: ADME, organism-based, Macaca fascicularis; conditions: in vivo; in short: as §1
# [38] = Clearance in Beagle dog at 0.9 mg/kg, iv or 1.1 mg/kg, po; conditions: in vivo
# [39] = Volume of distribution in Sprague-Dawley rat at 1.3 mg/kg, iv or 7.7 mg/kg, po; type: ADME, organism-based; conditions: in vivo, read-out: Vdss; in short: as §4
# [40] = Cmax in Beagle dog at 0.9 mg/kg, iv or 1.1 mg/kg, po; type: ADME, organism-based, Canis lupus familiaris; conditions: in vivo; in short: as §3
# [41] = Half life in cynomolgus monkey at 1.8 mg/kg, iv or 1.6 mg/kg, po; type: ADME, organism-based, Macaca fascicularis; conditions: in vivo; in short: as §1
# Sequence of RNA-directed RNA polymerase (Hepacivirus hominis) (O39930 1-591): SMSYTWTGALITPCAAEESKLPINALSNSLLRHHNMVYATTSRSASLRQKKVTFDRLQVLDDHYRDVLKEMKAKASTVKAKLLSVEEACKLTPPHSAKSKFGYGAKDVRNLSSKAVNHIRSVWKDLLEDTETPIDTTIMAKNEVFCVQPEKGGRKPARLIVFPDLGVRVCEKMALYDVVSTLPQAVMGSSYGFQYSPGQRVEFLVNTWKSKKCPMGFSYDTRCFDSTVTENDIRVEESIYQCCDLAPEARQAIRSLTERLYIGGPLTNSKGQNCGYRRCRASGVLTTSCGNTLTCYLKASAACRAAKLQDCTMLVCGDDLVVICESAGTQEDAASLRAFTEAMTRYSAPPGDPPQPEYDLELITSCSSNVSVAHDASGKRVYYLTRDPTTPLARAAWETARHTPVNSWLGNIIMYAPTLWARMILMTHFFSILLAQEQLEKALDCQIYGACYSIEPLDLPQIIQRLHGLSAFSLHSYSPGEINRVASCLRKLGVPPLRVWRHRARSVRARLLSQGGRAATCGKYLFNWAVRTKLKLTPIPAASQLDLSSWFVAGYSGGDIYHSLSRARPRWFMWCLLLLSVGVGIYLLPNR
# Sequence of RNA-directed RNA polymerase (O39930 whole entry): as the sequence (O39930 1-591) above
smiles,measurement,setting,value
Cc1ccc2c(c1)c(O)c(C1=NS(=O)(=O)c3ccccc3N1)c(=O)n2CCC(C)C,IC50,[1],47 nM
same,EC90,[2],831 nM
same,clearance,[3],1.65 mL/min/kg
same,Cmax,[4],2140 ng/mL
same,Cmax,[5],1220 ng/mL
same,clearance,[6],5.32 mL/min/kg
same,Vd,[7],0.34 L/kg
same,half-life,[8],0.828 h
same,bioavailability,[9],100%
same,bioavailability,[10],> 53%
same,bioavailability,[11],> 50%
same,clearance,[12],1.09 mL/min/kg
same,Cmax,[13],1960 ng/mL
same,half-life,[14],5.29 h
same,Vd,[15],0.81 L/kg
same,half-life,[16],9.06 h
same,Vd,[17],0.72 L/kg
CC(C)CCn1c(=O)c(C2=NS(=O)(=O)c3ccccc3N2)c(O)c2ccccc21,clearance,[18],10.1 mL/min/kg
same,bioavailability,[19],70%
same,EC90,[2],1420 nM
same,Vd,[20],0.44 L/kg
same,bioavailability,[21],89%
same,Cmax,[22],2230 ng/mL
same,clearance,[23],0.5 mL/min/kg
same,Vd,[24],0.53 L/kg
same,half-life,[25],0.607 h
same,half-life,[26],14.3 h
O=c1c(C2=NS(=O)(=O)c3ccccc3N2)c(O)c2ccccc2n1CCC1CC1,IC50,[1],13 nM
same,bioavailability,[27],> 40%
same,EC90,[2],808 nM
same,half-life,[28],4.82 h
same,bioavailability,[29],100%
same,bioavailability,[30],78%
same,half-life,[31],1.87 h
same,Vd,[32],0.15 L/kg
same,clearance,[33],1.73 mL/min/kg
same,clearance,[34],1.7 mL/min/kg
same,Cmax,[35],6460 ng/mL
same,Vd,[36],0.19 L/kg
same,Cmax,[37],7920 ng/mL
same,clearance,[38],0.47 mL/min/kg
same,Vd,[39],0.25 L/kg
same,Cmax,[40],5400 ng/mL
same,half-life,[41],1.35 h
